Results as given in ChEMBL document CHEMBL1138815, “Synthesis, structure-activity relationships, and in vivo properties of 3,4-dihydro-1H-pyrido[2,3-b]pyrazin-2-ones as corticotropin-releasing factor-1 receptor antagonists” (J Med Chem, 2004).

How the values were obtained:
[1] = target: T1, Corticotropin-releasing factor receptor 1 (Rattus norvegicus, UniProt P35353); test: (§1) Inhibition of [125I]ovine-CRF binding to corticotropin releasing factor receptor 1
T1 sequence (P35353 whole entry): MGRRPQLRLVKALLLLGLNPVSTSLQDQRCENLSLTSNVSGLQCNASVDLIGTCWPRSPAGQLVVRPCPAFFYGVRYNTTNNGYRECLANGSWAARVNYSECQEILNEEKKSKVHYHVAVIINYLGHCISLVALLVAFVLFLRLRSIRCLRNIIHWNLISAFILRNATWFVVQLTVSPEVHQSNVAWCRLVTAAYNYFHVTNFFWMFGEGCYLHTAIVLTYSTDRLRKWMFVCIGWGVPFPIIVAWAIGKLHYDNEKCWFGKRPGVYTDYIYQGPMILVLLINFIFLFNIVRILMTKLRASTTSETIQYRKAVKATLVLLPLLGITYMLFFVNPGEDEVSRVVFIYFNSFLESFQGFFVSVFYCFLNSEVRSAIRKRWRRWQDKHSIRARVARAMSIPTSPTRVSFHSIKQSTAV
Method in brief: (§2)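 CRF1 source is rat frontal cortex membranes (25 µg/well), washed by homogenization and 32000g spins. Incubated with 150 pM [125I]ovine-CRF for 2 h at 21 °C in 50 mM Hepes pH 7.0 with MgCl2, EGTA, protease inhibitors, Triton X-100, bacitracin and ovalbumin. Separated by filtration on PEI-treated GF/B filters and gamma counted. Nonspecific binding defined with 1 µM DMP696.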

[2] = Clearance in Beagle dogs; format: ADME, organism-based, Canis lupus familiaris; conditions: dog, in vivo
Method in brief: (§3)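 Beagle dogs dosed iv at 1.0 mg/kg (n = 2) in propylene glycol:water:N,N-dimethylacetamide 80:10:10, or po at 5.0 mg/kg (n = 2) in Labrafil:ethanol:Tween 80 85:10:5. Blood drawn by jugular venipuncture at 0–24 h (iv from 0.1 h, po from 0.5 h). Plasma stored at -20 °C, levels measured by LC/MS/MS.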

[3] = Volume of distribution in Beagle dogs; format: ADME, organism-based, Canis lupus familiaris; conditions: dog, in vivo; method in brief: as §3
[4] = Mean free plasma concentration was determined in the defensive withdrawal model of rats after oral administration; Dose 1 mg/kg; format: ADME, organism-based; design: dose 1 mg/kg, route oral; conditions: rat, in vivo
[5] = Mean free plasma concentration was determined in the defensive withdrawal model of rats after oral administration; Dose 10 mg/kg; format: ADME, organism-based; design: dose 10 mg/kg, route oral; conditions: rat, in vivo
[6] = Mean total plasma concentration was determined in the defensive withdrawal model of rats after oral administration; Dose 1 mg/kg; format: ADME, organism-based; design: dose 1 mg/kg, route oral; conditions: rat, in vivo, read-out: Mean total plasma concentration
[7] = Mean total plasma concentration was determined in the defensive withdrawal model of rats after oral administration; Dose 3 mg/kg; format: ADME, organism-based; design: dose 3 mg/kg, route oral; conditions: rat, in vivo, read-out: Mean total plasma concentration
[8] = Mean total plasma concentration was determined in the defensive withdrawal model of rats after oral administration; Dose 10 mg/kg; format: ADME, organism-based; design: dose 10 mg/kg, route oral; conditions: rat, in vivo, read-out: Mean total plasma concentration
[9] = target: T2, Corticotropin-releasing factor receptor 1 (Rattus norvegicus) (UniProt P35353); test: Percent occupancy of corticotropin releasing factor receptor 1 in defensive withdrawal model in rats after oral administration; Dose 1 mg/kg; format: functional, organism-based; design: dose 1 mg/kg; conditions: at 1 mg/kg
T2 sequence (whole entry): T1 sequence (P35353 whole entry)
Method in brief: (§4)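 After oral dosing at 1, 3 or 10 mg/kg in the defensive withdrawal rats, CRF1 occupancy in parietal cortex measured by ex vivo autoradiography; n = 5.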

[10] = target: T2, Corticotropin-releasing factor receptor 1 (Rattus norvegicus); test: Percent occupancy of corticotropin releasing factor receptor 1 in defensive withdrawal model in rats after oral administration; Dose 3 mg/kg; format: organism-based; design: dose 3 mg/kg; conditions: at 3 mg/kg; method in brief: as §4
[11] = target: T2, Corticotropin-releasing factor receptor 1 (Rattus norvegicus); test: Percent occupancy of corticotropin releasing factor receptor 1 in defensive withdrawal model in rats after oral administration; Dose 10 mg/kg; format: organism-based; design: dose 10 mg/kg; conditions: at 10 mg/kg; method in brief: as §4
[12] = target: T3, Adenosine receptor A3 (Homo sapiens) (UniProt P0DMS8); test: Inhibition of Adenosine A3 receptor at 10 uM
T3 sequence (whole entry): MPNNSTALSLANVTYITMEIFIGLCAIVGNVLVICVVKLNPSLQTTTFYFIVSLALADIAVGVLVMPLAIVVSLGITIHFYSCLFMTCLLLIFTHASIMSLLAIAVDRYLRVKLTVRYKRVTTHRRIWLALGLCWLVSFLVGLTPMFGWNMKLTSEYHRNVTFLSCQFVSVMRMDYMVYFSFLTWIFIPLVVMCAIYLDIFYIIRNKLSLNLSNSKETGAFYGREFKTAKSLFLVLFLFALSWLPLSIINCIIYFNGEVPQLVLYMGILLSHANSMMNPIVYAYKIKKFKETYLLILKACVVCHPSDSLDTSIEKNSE

[13] = target: Cannabinoid receptor 1 (Homo sapiens) (UniProt P21554); test: Inhibition of Cannabinoid receptor 1 at 10 uM
Sequence of Cannabinoid receptor 1 (Homo sapiens) (P21554 whole entry): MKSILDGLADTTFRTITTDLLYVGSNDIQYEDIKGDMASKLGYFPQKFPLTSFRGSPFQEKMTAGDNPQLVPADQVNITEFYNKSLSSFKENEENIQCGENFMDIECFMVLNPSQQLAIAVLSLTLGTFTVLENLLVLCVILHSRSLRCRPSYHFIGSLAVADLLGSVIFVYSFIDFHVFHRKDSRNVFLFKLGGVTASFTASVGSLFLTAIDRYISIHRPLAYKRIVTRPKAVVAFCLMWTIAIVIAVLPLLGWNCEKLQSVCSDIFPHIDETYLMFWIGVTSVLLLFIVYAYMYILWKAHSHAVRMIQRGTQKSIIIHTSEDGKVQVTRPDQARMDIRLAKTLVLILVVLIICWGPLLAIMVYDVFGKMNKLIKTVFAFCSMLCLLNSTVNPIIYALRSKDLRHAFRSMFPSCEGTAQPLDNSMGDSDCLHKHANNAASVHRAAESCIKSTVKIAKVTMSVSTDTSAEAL

[14] = target: Corticotropin releasing factor receptor (Rattus norvegicus, UniProt P47866+P35353); test: Inhibition of corticotropin releasing factor-induced ACTH release from rat pituitary cells; format: functional, cell-based; conditions: pituitary gland cell
Method in brief: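 Cultured rat pituitary cells stimulated with 0.3 nM CRF, with inhibition of ACTH release measured across a concentration range to give IC50; n = 3.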

[15] = Bioavailability in Beagle dogs; format: ADME, organism-based, Canis lupus familiaris; conditions: dog, in vivo, read-out: Bioavailabiility; method in brief: as §3
[16] = Half life in Beagle dogs; format: ADME, Canis lupus familiaris; conditions: dog, in vivo; method in brief: as §3
[17] = Mean free plasma concentration was determined in the defensive withdrawal model of rats after oral administration; Dose 3 mg/kg; format: ADME, organism-based; design: dose 3 mg/kg, route oral; conditions: rat, in vivo
[18] = target: Vasopressin V1 receptor (Homo sapiens) (UniProt P37288+P47901); test: Inhibition of Vasopressin V1 receptor at 10 uM; format: protein assay
Sequence of Vasopressin V1 receptor (Homo sapiens) (P37288 whole entry, looked up): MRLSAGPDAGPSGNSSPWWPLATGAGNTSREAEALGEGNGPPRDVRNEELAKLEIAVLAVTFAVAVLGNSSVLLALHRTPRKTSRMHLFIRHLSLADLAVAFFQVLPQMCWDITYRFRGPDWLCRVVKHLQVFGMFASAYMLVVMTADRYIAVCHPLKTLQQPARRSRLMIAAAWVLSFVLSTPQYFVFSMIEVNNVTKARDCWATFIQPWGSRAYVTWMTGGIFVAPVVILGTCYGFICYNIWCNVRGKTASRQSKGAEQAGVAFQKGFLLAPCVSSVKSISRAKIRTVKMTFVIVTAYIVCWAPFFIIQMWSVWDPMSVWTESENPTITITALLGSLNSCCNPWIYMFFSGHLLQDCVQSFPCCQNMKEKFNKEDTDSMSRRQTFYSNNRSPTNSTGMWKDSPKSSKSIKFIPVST
Sequence of Vasopressin V1 receptor (Homo sapiens) (P47901 whole entry, looked up): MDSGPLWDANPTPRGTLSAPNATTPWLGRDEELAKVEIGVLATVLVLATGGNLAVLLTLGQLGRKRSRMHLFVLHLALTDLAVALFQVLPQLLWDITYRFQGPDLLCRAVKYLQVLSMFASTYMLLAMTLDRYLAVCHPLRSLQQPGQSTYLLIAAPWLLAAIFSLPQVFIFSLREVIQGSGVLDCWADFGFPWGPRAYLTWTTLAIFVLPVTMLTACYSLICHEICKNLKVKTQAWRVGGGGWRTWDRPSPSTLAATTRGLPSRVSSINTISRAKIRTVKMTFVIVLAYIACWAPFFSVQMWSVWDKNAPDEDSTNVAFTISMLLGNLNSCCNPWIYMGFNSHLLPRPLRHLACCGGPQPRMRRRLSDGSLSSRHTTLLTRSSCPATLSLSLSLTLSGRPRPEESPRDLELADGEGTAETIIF

[19] = test system: Rattus norvegicus; test: Percent decrease in exit latency was determined in the defensive withdrawal model of rats after oral administration; Dose 3 mg/kg; format: functional
Method in brief: (§5)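 Male Sprague–Dawley rats (180–300 g) dosed po at 1, 3 or 10 mg/kg in 0.25% methocel suspension, 1 h before testing. Each rat placed in a darkened chamber inside a brightly lit open field; latency to emerge timed. Result expressed as % decrease versus vehicle, n = 8 per dose.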

[20] = test system: Rattus norvegicus; test: Percent decrease in exit latency was determined in the defensive withdrawal model of rats after oral administration; Dose 10 mg/kg; format: functional; method in brief: as §5
[21] = test system: Rattus norvegicus; test: Percent decrease in exit latency was determined in the defensive withdrawal model of rats after oral administration; Dose 1 mg/kg; format: functional; method in brief: as §5
[22] = target: T4, Corticotropin-releasing factor receptor 1 (Homo sapiens, UniProt P34998); test: as §1; method in brief: as §2
T4 sequence (P34998 whole entry): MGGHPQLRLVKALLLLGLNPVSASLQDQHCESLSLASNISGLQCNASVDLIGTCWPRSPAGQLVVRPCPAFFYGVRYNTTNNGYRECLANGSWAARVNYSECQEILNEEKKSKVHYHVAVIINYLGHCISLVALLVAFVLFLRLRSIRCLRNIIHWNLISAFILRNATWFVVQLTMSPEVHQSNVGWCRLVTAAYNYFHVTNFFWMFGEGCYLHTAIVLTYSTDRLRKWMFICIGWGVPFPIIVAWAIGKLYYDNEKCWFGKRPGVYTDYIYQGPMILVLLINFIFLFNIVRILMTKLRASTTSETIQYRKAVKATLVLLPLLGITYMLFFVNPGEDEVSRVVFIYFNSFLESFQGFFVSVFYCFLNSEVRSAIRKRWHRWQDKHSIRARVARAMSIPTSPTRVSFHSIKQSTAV

| Structure (SMILES) | IC50 [1] | other results |
| --- | --- | --- |
| CCN(CC1CCCO1)c1cc(C)nc2c1NC(=O)CN2c1ccc(C(C)C)cc1Br (stereo unspecified) | 4.1 nM | – |
| CCCCN(CC)c1cc(C)nc2c1NC(=O)CN2c1ccc(OC)nc1C | 4.2 nM | – |
| CCCCN(CC)c1cc(C)nc2c1NC(=O)CN2c1c(Cl)cc(C#N)cc1Cl | 3.3 nM | – |
| CCC(CC)Nc1cc(C)nc2c1NC(=O)CN2c1ccc(Cl)cc1Cl | 198 nM | – |
| CCCCN(CC)c1cc(C)nc2c1NC(=O)CN2c1ccc(C(C)C)cc1Cl | 0.91 nM | – |
| CCCCNc1cc(C)nc2c1NC(=O)CN2c1ccc(OC)cc1Cl | > 1000 nM | – |
| CCCCN(CC)c1cc(C)nc2c1NC(=O)CN2c1ccc(OC)nc1OC | 0.82 nM | Clearance [2]: 27.8 mL/min/kg; Volume of distribution [3]: 40.6 L/kg; Mean free plasma concentration [4]: 0.05 nM; Mean free plasma concentration [5]: 1.02 nM; concentration [6]: 3.1 nM; concentration [7]: 21.7 nM; concentration [8]: 61.5 nM; Occupancy [9]: 17%; Occupancy [10]: 23%; Occupancy [11]: 59%; inhibition [12]: 49%; inhibition [13]: 53%; IC50 [14]: 38.7 nM; bioavailability [15]: 24%; T1/2 [16]: 27.6 h; Mean free plasma concentration [17]: 0.36 nM; inhibition [18]: 47%; Decrease in exit latency [19]: 14%; Decrease in exit latency [20]: 81%; Decrease in exit latency [21]: 0% |
| CCCCN(CC)c1cc(C)nc2c1NC(=O)CN2c1ccc(Cl)cc1Cl | 0.49 nM | – |
| CCCCN(CC)c1cc(C)nc2c1NC(=O)CN2c1ccccc1Br | 7.1 nM | – |
| CCCN(CCOC)c1cc(C)nc2c1NC(=O)CN2c1ccc(C(C)C)cc1Cl | 2.6 nM | – |
| CCNc1cc(C)nc2c1NC(=O)CN2c1ccc(OC)cc1Cl | > 1000 nM | – |
| CCCCN(CC)c1cc(C)nc(N(CC)c2ccc(C(C)C)cc2Br)n1 | – | Ki [22]: 18 nM |
| CCN(CCCC#N)c1cc(C)nc2c1NC(=O)CN2c1ccc(OC)cc1C | 92 nM | – |
| CCN(CCCS(C)(=O)=O)c1cc(C)nc2c1NC(=O)CN2c1ccc(C(C)C)cc1Br | 305 nM | – |
| CCN(c1cc(C)nc2c1NC(=O)CN2c1cc(F)c(OC)cc1Cl)C(C)C | 1.5 nM | – |
| COCCN(CCOC)c1cc(C)nc2c1NC(=O)CN2c1ccc(C(C)C)cc1Cl | 18 nM | – |
| Cc1cc(N2CCOCC2)c2c(n1)N(c1ccc(C(C)C)cc1Br)CC(=O)N2 | 126 nM | – |
| CCCCN(CC)c1cc(C)nc2c1NC(=O)CN2c1ccc(C(C)C)cc1 | 49 nM | – |
| CCCCN(CC)c1cc(C)nc2c1NC(=O)CN2c1ccc(OC)cc1C | 0.92 nM | – |
| CCCCN(CC)c1cc(C)nc2c1NC(=O)CN2c1ccc(OC)cc1Cl | 0.3 nM | – |
| CCCCN(CC)c1cc(C)nc2c1NC(=O)CN2c1ccc(Cl)cc1C#N | 10 nM | – |
| CCCN(CC1CCC1)c1cc(C)nc2c1NC(=O)CN2c1ccc(C#N)cc1Cl | 1.8 nM | – |
| CCCCN(CC)c1cc(C)nc2c1NC(=O)CN2c1ccc(C(C)C)cc1Br | 0.7 nM | – |
| CCCN(CCC)c1cc(C)nc2c1NC(=O)CN2c1ccc(C#N)cc1Cl | 1.2 nM | – |
| CCCCN(CC)c1cc(C)nc2c1NC(=O)CN2c1cc(F)c(OC)cc1Cl | 0.5 nM | – |
| CCCCN(CC)c1cc(C)nc2c1NC(=O)CN2c1ccc(C#N)cc1Cl | 2.2 nM | – |
